Activity calls are given as the source filed them. No cut-off for these calls is given here.

The test system of assay [1] is HEK293. The assay is described as follows: Stimulation of EGFP-tagged rat AT1 receptor expressed in HEK cells assessed as increase in intracellular calcium level at 10 nM after 3 mins by fluorimetric assay. For orientation: Calcium flux is commonly read through the fluorescence of an indicator in the cells.
The test system of assay [2] is HEK293. Briefly: Stimulation of EGFP-tagged rat AT1 receptor expressed in HEK cells assessed as change in cluster density value at 2.5 nM under non-oxidative condition by image correlation spectroscopic analysis relative to control. The class given is cell-based. The method, boiled down:
(§1)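 HEK cells expressing EGFP-tagged AT₁R were plated at 1.5 × 10⁵ cells per glass-bottom dish. Where stated, cells were pre-treated with H₂O₂ for 3 h. Cell surfaces were imaged before and after 5 nM monovalent Ang II (or a 5 nM total 1:1 mixture) or 2.5 nM bivalent peptide. Imaging used a 488 nm laser and a 60× oil objective. Image correlation spectroscopy gave mean fluorescence intensity, cluster density and degree of aggregation versus unstimulated baseline.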

In assay [3] the test system is HEK293. The assay is described as follows: Stimulation of EGFP-tagged rat AT1 receptor expressed in HEK cells assessed as increase in degree of aggregation at 2.5 nM under non-oxidative condition by image correlation spectroscopic analysis. The class given is cell-based. The method, boiled down: as §1
The test system of assay [4] is HEK293. The assay is described as follows: Stimulation of EGFP-tagged rat AT1 receptor expressed in HEK cells assessed as increase in degree of aggregation at 2.5 nM under H2O2-induced oxidative stress condition by image correlation spectroscopic analysis. The class given is cell-based. The method, boiled down: as §1
Assay [5] concerns HEK293. Briefly: Stimulation of EGFP-tagged rat AT1 receptor expressed in HEK cells assessed as increase in intracellular calcium level at 5 nM after 3 mins under H2O2-induced oxidative stress condition by fluorimetric assay.
In assay [6] the test system is HEK293. The assay is described as follows: Stimulation of EGFP-tagged rat AT1 receptor expressed in HEK cells assessed as decrease in cluster density value at 2.5 nM under H2O2-induced oxidative stress condition by image correlation spectroscopic analysis. Type of assay: cell-based. The method, boiled down:
as §1

Assay [7] concerns HEK293. The assay is described as follows: Stimulation of EGFP-tagged rat AT1 receptor expressed in HEK cells assessed as increase in degree of aggregation at 5 nM under non-oxidative condition by image correlation spectroscopic analysis. Type of assay: cell-based. The method, boiled down:
as §1

Assay [8] concerns HEK293. The assay is described as follows: Stimulation of EGFP-tagged rat AT1 receptor expressed in HEK cells assessed as increase in mean fluorescence intensity at 5 nM under non-oxidative condition by image correlation spectroscopic analysis relative to control. The class given is cell-based. Summed up:
as §1

Assay [9] concerns HEK293. The assay is described as follows: Stimulation of EGFP-tagged rat AT1 receptor expressed in HEK cells assessed as increase in degree of aggregation at 5 nM under H2O2-induced oxidative stress condition by image correlation spectroscopic analysis. The class given is cell-based. The method, boiled down: as §1
In assay [10] the test system is HEK293. Briefly: Stimulation of EGFP-tagged rat AT1 receptor expressed in HEK cells assessed as increase in intracellular calcium level at 5 nM after 3 mins under H2O2-induced oxidative stress condition by fluorimetric assay. The class given is cell-based. Summed up:
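Before the Indo1-AM [Ca²⁺]i assay, AT₁R-HEK cells were exposed to H₂O₂ for 3 h to impose oxidative stress. They were then stimulated with 5 nM peptide, based on Ang II equivalents. Ratiometric emission at 405/490 nm (ex 338 nm) was monitored for 3 min after ligand addition. Ca²⁺ was derived by Kd-based calibration against EGTA and ionomycin ratios.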

The subject of assay [11] is HEK293. The assay is described as follows: Stimulation of EGFP-tagged rat AT1 receptor expressed in HEK cells assessed as increase in cluster density value at 5 nM under non-oxidative condition by image correlation spectroscopic analysis relative to control. Type of assay: cell-based. Summed up: as §1
Assay [12] concerns HEK293. Briefly: Stimulation of EGFP-tagged rat AT1 receptor expressed in HEK cells assessed as increase in mean fluorescence intensity at 5 nM under H2O2-induced oxidative stress condition by image correlation spectroscopic analysis relative to control. The class given is cell-based. Summed up:
as §1

Assay [13] deals with HEK293. The assay is described as follows: Stimulation of EGFP-tagged rat AT1 receptor expressed in HEK cells assessed as increase in cluster density value at 5 nM under H2O2-induced oxidative stress condition by image correlation spectroscopic analysis. Type of assay: cell-based. Summed up: as §1

Regarding `CC[C@H](C)[C@H](NC(=O)[C@H](Cc1ccc(O)cc1)NC(=O)[C@@H](NC(=O)[C@H](CCCNC(=N)N)NC(=O)[C@H](CC(=O)O)NC(=O)CCCCCNc1c(OC)c(=O)c1=O)C(C)C)C(=O)N[C@@H](Cc1cnc[nH]1)C(=O)N1CCC[C@H]1C(=O)N[C@@H](Cc1ccccc1)C(=O)O`, the result in the assay on HEK293 [1] was Active.
Take `CC[C@H](C)[C@H](NC(=O)[C@H](Cc1ccc(O)cc1)NC(=O)[C@@H](NC(=O)[C@H](CCCNC(=N)N)NC(=O)[C@H](CC(=O)O)NC(=O)CCCCCNc1c(N[C@@H](CC(=O)O)C(=O)N[C@@H](CCCNC(=N)N)C(=O)N[C@H](C(=O)N[C@@H](Cc2ccc(O)cc2)C(=O)N[C@H](C(=O)N[C@@H](Cc2cnc[nH]2)C(=O)N2CCC[C@H]2C(=O)N[C@@H](Cc2ccccc2)C(=O)O)[C@@H](C)CC)C(C)C)c(=O)c1=O)C(C)C)C(=O)N[C@@H](Cc1cnc[nH]1)C(=O)N1CCC[C@H]1C(=O)N[C@@H](Cc1ccccc1)C(=O)O`: the outcome in the assay on HEK293 [2] and in the assay with HEK293 [6] was inactive. Also, the result with HEK293 [3], with HEK293 [4] and with HEK293 [5] was Active.
For `CC[C@H](C)[C@H](NC(=O)[C@H](Cc1ccc(O)cc1)NC(=O)[C@@H](NC(=O)[C@H](CCCNC(=N)N)NC(=O)[C@@H](N)CC(=O)O)C(C)C)C(=O)N[C@@H](Cc1cnc[nH]1)C(=O)N1CCC[C@H]1C(=O)N[C@@H](Cc1ccccc1)C(=O)O`, the outcome in the assay with HEK293 [7] was inactive. Also, the outcome with HEK293 [8], in the assay with HEK293 [9], in the assay with HEK293 [10], with HEK293 [11], with HEK293 [12] and in the assay on HEK293 [13] was Active.

The values above are taken from ChEMBL document CHEMBL2375226, “Bivalent angiotensin II suppresses oxidative stress-induced hyper-responsiveness of angiotensin II receptor type I” (Eur J Med Chem, 2013).
